PGE2 EP2 inh = blocks the human prostaglandin E2 receptor EP2. inhibition, % at 25 µM. C6 glioma cells expressing human EP2, cAMP TR-FRET; cells stimulated with saturating PGE2. P43116. 0.52% of 260,000 active;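 active means percent inhibition above 40 after rounding to a whole number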;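 further: rat C6 glioma host cells with rolipram phosphodiesterase inhibitor present; the protocol text gives 20 µM as final concentration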
thrombin 1536 = inhibitors of human thrombin; inhibition, % at 5 µM; 0.26% of 220,000 active; P00734; AID 1046; alpha-thrombin, Boc-VPR-AMC fluorogenic substrate cleavage;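 active means inhibition at or above 40%; inactive means inhibition below 40%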
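System – human alpha-thrombin · Medium – pH 7.5 Tris (50 mM) with NaCl 150 mM, Tween 20 0.05% · Compound – single-point dosing at 5 µM, 0.2% DMSO · Incubation – enzyme reaction carried out at room temperature · Technique – fluorescence of released AMC, ex 355 nm, em 460 nm · Read-out basis – % inhibition of thrombin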
FXIIa inh 1536 = inhibitors of human coagulation factor XIIa | P00748 | inhibition, % at 5 µM | purified FXIIa, Boc-QGR-AMC fluorogenic substrate, 2 h | 0.3% of 220,000 active; in the data active means inhibition above about 40%
EP2 modulator = EP2 receptor (human) modulation; 0.83% of 260,000 active; EP2-expressing cells, cAMP HTRF FRET, PGE2 co-stimulation; induction, % at 25 µM; AID 940; P43116;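 active means compounds whose cAMP rise, as percent of the full-agonist control response, exceeds 60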;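 further: rat C6 glioma line stably carrying human EP2 under a CMV promoter; the protocol text gives 20 µM as final concentration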
KLK5 inh = kallikrein 5 (human) inhibition. AID 873. inhibition, % at 5 µM. 0.59% of 210,000 active. recombinant hK5, fluorogenic AMC substrate cleavage. Q9Y337;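 active means inhibition of 40% or more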
FXIa inh 1536 = factor XIa (human) inhibition; P03951; purified FXIa, Boc-Glu-Ala-Arg-AMC fluorogenic substrate; inhibition, % at 5 µM; 0.14% of 220,000 active; AID 798;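 active means inhibition of at least 40%; inactive means inhibition below 40%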;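 further: fluorescence of freed AMC excited at 355 nm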
Target sequence (P03951 19-387 limits assumed): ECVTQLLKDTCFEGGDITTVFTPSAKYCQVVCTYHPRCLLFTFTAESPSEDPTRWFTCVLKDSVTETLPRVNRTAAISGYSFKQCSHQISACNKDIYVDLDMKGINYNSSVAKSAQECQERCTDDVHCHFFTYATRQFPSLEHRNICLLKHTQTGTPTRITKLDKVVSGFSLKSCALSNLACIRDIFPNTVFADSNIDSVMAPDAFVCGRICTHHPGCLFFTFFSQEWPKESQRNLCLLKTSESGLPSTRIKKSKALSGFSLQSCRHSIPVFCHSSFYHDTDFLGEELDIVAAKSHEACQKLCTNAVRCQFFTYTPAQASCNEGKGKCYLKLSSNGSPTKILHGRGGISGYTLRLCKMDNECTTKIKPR
Target sequence (P03951 388-625 limits assumed): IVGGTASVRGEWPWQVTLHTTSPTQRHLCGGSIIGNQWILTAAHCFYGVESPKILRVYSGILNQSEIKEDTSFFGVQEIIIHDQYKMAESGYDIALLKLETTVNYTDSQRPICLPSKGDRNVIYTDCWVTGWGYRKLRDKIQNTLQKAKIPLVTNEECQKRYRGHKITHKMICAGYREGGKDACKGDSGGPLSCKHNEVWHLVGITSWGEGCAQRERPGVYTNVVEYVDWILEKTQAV
Numbers stand for hits; i = inactive; nt = not tested or not shown; ! = not active in a repeat. Only some compounds are listed: those with a hit (about 2.1% of all), similar ones and a draw of the others.

SMILES | PGE2 EP2 inh | thrombin 1536 | FXIIa inh 1536 | EP2 modulator | KLK5 inh | FXIa inh 1536
Cc1cc(Cl)ccc1OCC(=O)Nc1nnn(C)n1 | i | nt | nt | i | nt | nt
CCC(C)(C)n1nnnc1C(c1cc2cc3c(cc2[nH]c1=O)OCO3)N1CCc2ccccc2C1 (stereo not given) | i | nt | nt | i | nt | nt
Cc1ccc2nc(N3C(=O)C(O)=C(C(=O)c4ccc(C)o4)C3c3ccco3)sc2c1 (stereo not given) | 49 | nt | nt | i | nt | nt
CN1CCc2ccccc2[C@H]1Cc1ccccc1NC(=O)c1sc2ccccc2c1Cl | 41.6 | nt | nt | i | nt | nt
CCn1c2cc(C)oc2c2cnn(CC(=O)N3CCC(C(N)=O)CC3)c(=O)c21 | nt | nt | nt | i | nt | nt
CCCSc1nc2sc3c(c2c(=O)n1C)CCCC3 | i | nt | nt | 65 | nt | nt
COC(=O)/C(=C(/F)Sc1cc(C)c(O)c(C)c1)C(F)(F)F | 99 | i | i | i | i | i
O=C(O)CCC(O)=C1S(=O)(=O)OCCOS1(=O)=O | 43 | nt | nt | i | nt | nt
O=C(OCC#CCSc1nc2ccccc2o1)c1ccc(F)cc1 | i | nt | nt | i | nt | nt
Cn1c(=S)n(/N=C/c2ccc3c(c2)OCO3)c2ccccc21 | i | i | i | 64.4 | i | i
Cc1c(-c2cccs2)[n+](=O)c2c(n1[O-])CCC2 | i | 40 | i | i | 60 | i
CC1CCN(C(=O)Cn2nc3c4ccccc4nc(C4CC4)n3c2=O)CC1 | i | nt | nt | i | nt | nt
Cc1ccccc1OCC(=O)Nc1ccc2c(c1)OCCO2 | i | i | i | i | i | i
C/C(N)=C(/C#N)C(=O)CSc1nc2cc(Cl)ccc2s1 | i | 41 | i | i | i | i
O=C(COc1ccc([N+](=O)[O-])cc1)NN=C1CCCC1 | i | i | i | i | 55 | i
O=C(Oc1ccc2ccc(=O)oc2c1)c1cccs1 | i | i | 62 | i | i | 51
NC(N)=N/N=C/c1ccc(OCc2ccc(Cl)cc2)cc1 | 64 | i | i | i | i | i
CCC1Oc2nc3ccccc3cc2CN(Cc2ccc(C)o2)C1=O (stereo not given) | i | nt | nt | i | nt | nt
CC(=O)CSc1nc(N)c(C#N)c(-c2cccs2)c1C#N | i | i | i | i | i | i
COCCn1c(N)c(N(Cc2ccccc2)C(=O)C2CCCC2)c(=O)[nH]c1=O | i | i | i | i | i | i
CN(C(=O)CSc1nnc2c(n1)[nH]c1ccccc12)C1CCCCC1 | i | nt | nt | i | nt | nt
CCCCC1(C)OC(=O)C(=Cc2ccc(-c3ccc(Cl)c(C(=O)O)c3)o2)C(=O)O1 (stereo not given) | i | i | i | i | i | i
Cc1ccc(C(=O)NC(C)C(c2cccs2)N2CCCC2)s1 (stereo not given) | i | 45 | nt | i | i | i
Fc1cccc2sc(N3CCCCC3)nc12 | i | i | i | i | i | i
CCOC(=O)CNC(=O)CN(Cc1ccccc1)C(=O)c1snc(C(N)=O)c1N | i | nt | nt | i | nt | nt
SMILES | PGE2 EP2 inh | thrombin 1536 | FXIIa inh 1536 | EP2 modulator | KLK5 inh | FXIa inh 1536
CCNC(=S)N(CCN(CC)CC)Cc1cc2cc(OCC)ccc2[nH]c1=O | i | nt | nt | i | nt | nt
Cc1cc(NC(=O)CSc2nc3c(c(-c4cccnc4)c2C#N)CCC3)no1 | 49 | i | i | i | i | i
CN1CCN(c2ccc(NC(=O)c3sc4ccccc4c3Cl)cc2)CC1 | i | i | i | i | i | i
CCN1CCN(c2cc(C(C)(C)C)nc3c(-c4ccccc4)c(C)nn23)CC1 | i | i | i | i | 47 | i
S=C(NCCc1ccccc1)Nc1ccc(Br)cn1 | i | i | i | i | 52 | 40
COc1cc(NC(=O)c2cnc(N)s2)cc(C(=O)Nc2cccc(C(F)(F)F)c2)c1 | 52.6 | i | i | i | i | i
COc1cc(OC)cc(C(=O)N2CCN(c3ccccc3OC)CC2)c1 | i | nt | nt | i | nt | nt
O=c1c2[nH]c3cccc(Cl)c3c2ncn1CC1CCCO1 (stereo not given) | i | i | i | i | i | i
O=C(O)c1cc2c(cc1S(=O)(=O)O)[C@@H]1[C@@H]([C@H]3[C@H]2[C@]2(Cl)C(Cl)=C(Cl)[C@@]3(Cl)C2(Cl)Cl)[C@]2(Cl)C(Cl)=C(Cl)[C@@]1(Cl)C2(Cl)Cl | 45 | nt | nt | 73 | nt | nt
COC(=O)[C@@H]1[C@H]2C[C@H]3c4[nH]c5ccccc5c4CCN3C[C@@H]2CC[C@@H]1O | i | nt | nt | i | nt | nt
